Rows were chosen to be rich in hits. Some 1.5% of all compounds tested hit in one or more screens of this group.
Runt-CBFb FRET = Runt domain-CBFb interaction inhibition. Cerulean-Runt/Venus-CBFb FRET ratio 530/480, 1 h. inhibition, % at 20 µM. Q01196+Q13951. 0.46% of 220,000 active;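 active = inhibition over about 50% at 20 µM in the single-dose screen, limit read from the data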
Target sequence (Q01196 whole entry, looked up, the tested form may be a part): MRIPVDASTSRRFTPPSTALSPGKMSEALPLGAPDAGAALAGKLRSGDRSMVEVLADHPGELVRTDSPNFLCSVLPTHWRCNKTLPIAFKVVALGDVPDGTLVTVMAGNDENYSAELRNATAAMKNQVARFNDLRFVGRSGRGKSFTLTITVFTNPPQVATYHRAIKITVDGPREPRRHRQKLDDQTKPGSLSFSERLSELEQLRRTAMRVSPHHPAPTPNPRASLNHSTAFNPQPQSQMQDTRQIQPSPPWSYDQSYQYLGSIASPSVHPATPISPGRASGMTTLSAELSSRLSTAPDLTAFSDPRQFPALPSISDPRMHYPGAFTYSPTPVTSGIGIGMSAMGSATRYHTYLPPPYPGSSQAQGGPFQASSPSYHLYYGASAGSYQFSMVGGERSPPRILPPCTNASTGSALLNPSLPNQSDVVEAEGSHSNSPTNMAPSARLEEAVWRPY
Target sequence (Q13951 whole entry, looked up, the tested form may be a part): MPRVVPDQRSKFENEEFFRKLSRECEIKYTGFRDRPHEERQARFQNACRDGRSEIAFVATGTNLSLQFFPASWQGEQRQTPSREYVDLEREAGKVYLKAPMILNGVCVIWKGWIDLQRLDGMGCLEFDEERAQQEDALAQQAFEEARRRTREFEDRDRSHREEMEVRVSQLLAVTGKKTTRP
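Buffer or medium: Tris pH 7.5 buffer with BSA. Assay system: Cerulean-labeled Runt domain protein. Amount: each fluorescent fusion protein 100 nM. Read-out basis: loss of energy transfer signal. Incubation: 1 h compound exposure, room temperature. Probe or stimulus: Venus-CBFb binding partner, 100 nM. Detection: FRET, excitation 422 nm, emission at 530 and 480 nm.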
RanGTP-Impb inh = inhibitors of RanGTP-importin-beta interaction, primary screen, biochemical, FRET, CFP-Ran, YFP-importin-beta, homogeneous; inhibition, % (no concentration beside the values); cell-free CFP-Ran/YFP-importin-beta FRET ratio; 1.1% of 300,000 active;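 active = more than half of the replicate wells show a fall in the fluorescence ratio signal beyond about 16%, limit read from the data, passing the limit was not always enough; inconclusive = exactly half of the replicate wells pass the set limit; inactive = fewer than half of replicates pass the limit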
Runt-SMMHC FRET = blocks binding of human RUNX1 Runt domain to CBFb-SMMHC. Q01196+Q13951. inhibition, % at 20 µM. 0.74% of 220,000 active. Cerulean-Runt/Venus-CBFb-SMMHC FRET ratio 530/480, 1 h;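 active = mean inhibition across duplicate retests at 20 µM reaching about 50%, limit read from the data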;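 note: inhibitors lower the FRET ratio by blocking Runt binding to CBFb-SMMHC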
CaV13 FRET inh = Primary screen for inhibitors of IQ motif and Ca2+-dependent inactivation inhibitor domain binding in CACNA1D, Förster resonance energy transfer in living cells, …; HEK cells, CFP/YFP FRET ICDI-IQ, plate reader, 10 min; percent FRET-ratio fall versus neutral wells; 0.098% of 340,000 active; inhibition, % at 12.3 µM;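 active = mean replicate inhibition of at least 30% and at least 1% of replicates passing that level; inconclusive = only one of the two criteria is met; inactive = neither criterion is met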
Hck Nef HTS = human Hck-Nef kinase inhibition. Recombinant Hck-YEEI plus Nef, Z-Lyte FRET kinase assay. inhibition, % at 20 µM. 0.68% of 220,000 active. AID 463187;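 active = Hck-Nef kinase inhibition above about 50%, limit read from the data; inactive = inhibition below that limit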
Runt-CBFb TRFRET = disrupts human RUNX1 Runt domain binding to CBFb; shares compounds with Runt-CBFb FRET; TR-FRET RUNX1 Runt domain-CBFb binding; inhibition, % at 20 µM; 20% of 480 active; in the data active = inhibition above about 40%
Large screens that a line does not name were inactive (follow-up assays come after a bar, where shown).

CCN(CC)c1ccc(/C=N/NC(=O)c2ccco2)c(O)c1	Runt-CBFb FRET 75, RanGTP-Impb inh 63, Runt-SMMHC FRET 82 | Runt-CBFb TRFRET inactive
CC(C)OCCCNC(=S)Nc1ccc(S(N)(=O)=O)cc1	Runt-CBFb FRET 59 | Runt-CBFb TRFRET inactive
O=C1CC(N2CCN(c3ccccc3F)CC2)C(=O)N1c1ccc2c(c1)OCCO2 (stereo unspecified)	none
CC(=O)N1CC[n+]2c(-c3ccc(Cl)cc3)csc21	Runt-CBFb FRET 60, Runt-SMMHC FRET 58 | Runt-CBFb TRFRET inactive
Cc1n[nH]c(=O)c2c1nnn2Cc1ccccc1Cl	none (no result: Runt-CBFb FRET, Runt-SMMHC FRET, Hck Nef HTS)
CCOc1ccc(Nc2nc(N)c([N+](=O)[O-])c(N3CCN(C)CC3)n2)cc1	none (no result: Runt-CBFb FRET, Runt-SMMHC FRET, Hck Nef HTS)
COC(=O)c1ccc(C(=O)OC)c(NC(=S)N2CCCCC2C)c1 (stereo unspecified)	Runt-CBFb FRET 72, RanGTP-Impb inh inconclusive, Runt-SMMHC FRET 87 | Runt-CBFb TRFRET 67
Cc1cc(C)nc(SCNC(=O)c2ccc(F)cc2)n1	Runt-CBFb FRET 53 (no result: CaV13 FRET inh) | Runt-CBFb TRFRET inactive
O=C(Nn1c(O)c(C=C2N=c3ccccc3=N2)sc1=S)c1ccccc1	none
CC(=O)c1c(C)[nH]c(C(=O)NCc2ccc(F)cc2)c1C	none
CCOc1cccc(C2C(C#N)=C(N)Oc3cc(C)n(Cc4ccccn4)c(=O)c32)c1OCC (stereo unspecified)	none
CCOC(=O)C1(Cc2ccc(OC)cc2)CCN(C(=O)c2cncs2)CC1	Runt-CBFb FRET 54 | Runt-CBFb TRFRET inactive
CCOC(=O)C1CCCN(c2ncnc3c2cnn3-c2ccc(OC)cc2)C1 (stereo unspecified)	none
Cc1n[nH]c(=S)n(/N=C/c2ccccn2)c1=O	none (no result: CaV13 FRET inh)
COC(=O)c1ccc(C)c(NS(=O)(=O)c2ccc(NC(C)=O)cc2)c1	none
Cc1ccc(NC(=O)C2CCCN2S(=O)(=O)c2ccc3c(c2)CCC(=O)N3)cc1Cl (stereo unspecified)	none
COc1ccccc1N1CCN(/N=C/c2cc(OC)c(O)c(OC)c2)CC1	Runt-CBFb FRET 59 | Runt-CBFb TRFRET inactive
O=C(Nc1ccc(SC(F)F)cc1)c1cc(-c2ccncc2)nc2ccccc12	none (no result: Runt-CBFb FRET, RanGTP-Impb inh, Runt-SMMHC FRET, Hck Nef HTS)
CCCc1c(C)[nH]c2ccc(NC(C)=O)cc2c1=O	none (no result: CaV13 FRET inh)
Cc1ccc(NC(=S)C2=C(O)c3sccc3N(C)S2(=O)=O)cc1	Runt-CBFb FRET 65, RanGTP-Impb inh 81, Runt-SMMHC FRET 73 | Runt-CBFb TRFRET inactive
COc1ccccc1NC(=O)CSc1nnc(CC(=O)Nc2cccc(C(F)(F)F)c2)n1C	none
COC(=O)C1=C(CSc2nc3c(cc2C#N)CN(C)CC3)OC(N)=C(C#N)C1c1ccccc1F (stereo unspecified)	Runt-CBFb FRET 58, RanGTP-Impb inh 24 (no result: Runt-SMMHC FRET, CaV13 FRET inh) | Runt-CBFb TRFRET 55
O=C(NCc1ccc(F)cc1)c1noc2c1CCCC2	Runt-CBFb FRET 54 | Runt-CBFb TRFRET inactive
Cc1c(NS(=O)(=O)c2ccc3c(c2)CCN3C(=O)C2CC2)c(=O)n(-c2ccccc2)n1C	Runt-CBFb FRET 57 | Runt-CBFb TRFRET inactive
CC1C(=O)Nc2ccc(S(=O)(=O)N3CCc4ccccc4C3)cc2NC1=O (stereo unspecified)	none (no result: Runt-CBFb FRET, Runt-SMMHC FRET, Hck Nef HTS)
C[C@@H]1CCC(=O)N(C[C@@H](C)CC#N)CC1	none (no result: Runt-CBFb FRET, Runt-SMMHC FRET, Hck Nef HTS)
CC1(OC(=O)c2cccs2)C(=O)C=C2C=C(c3ccsc3)OC=C2C1=O (stereo unspecified)	none (no result: Runt-CBFb FRET, Runt-SMMHC FRET, CaV13 FRET inh, Hck Nef HTS)
O=C1c2ccccc2/C(=C\C#Cc2ccccn2)N1c1ccccc1	none (no result: Runt-CBFb FRET, RanGTP-Impb inh, Runt-SMMHC FRET, Hck Nef HTS)
O=C(NC1CCCc2ccccc21)C1CCC(CNS(=O)(=O)c2cccc3nsnc23)CC1 (stereo unspecified)	Runt-CBFb FRET 83, RanGTP-Impb inh inconclusive | Runt-CBFb TRFRET inactive
CCOC(=O)C1=C(C)N(c2ccccc2)C(=O)/C1=C\c1ccc(O)c(OC)c1	Runt-CBFb FRET 55 | Runt-CBFb TRFRET 60
COC(=O)C(C)n1nnc2sc(-c3ccccc3)cc2c1=O (stereo unspecified)	Runt-CBFb FRET 58, Runt-SMMHC FRET 124 (no result: RanGTP-Impb inh) | Runt-CBFb TRFRET inactive
CCOC(=O)c1cc2c(=O)n3ccccc3nc2n(Cc2ccco2)c1=NC(=O)c1ccc(OC)cc1OC	Runt-CBFb FRET 70, RanGTP-Impb inh 29, Runt-SMMHC FRET 86 | Runt-CBFb TRFRET 52
NS(=O)(=O)c1ccc(NC(=S)NC2CCCC2)cc1	Runt-CBFb FRET 55 | Runt-CBFb TRFRET inactive
S=c1nccc(-c2cccs2)[nH]1	Runt-CBFb FRET 65 | Runt-CBFb TRFRET inactive
COc1ccccc1-n1cnnc1SCC(=O)NC1CCS(=O)(=O)C1 (stereo unspecified)	none
NNc1nc2c(-c3ccc(Cl)cc3)nnn2c2ccccc12	none
O=C(CNc1cccc(Cl)c1)c1ccc(Br)cc1	none (no result: Runt-CBFb FRET, Runt-SMMHC FRET, Hck Nef HTS)
CN(CCC#N)C(=O)COC(=O)c1c2c(nc3ccccc13)/C(=C/c1ccco1)CC2	Runt-CBFb FRET 74 (no result: Runt-SMMHC FRET) | Runt-CBFb TRFRET 63
CCNC(=S)N(Cc1cc2cc(C)ccc2[nH]c1=O)C1CCCC1	Runt-CBFb FRET 58 | Runt-CBFb TRFRET inactive
O=c1oc2c(-c3ccc([N+](=O)[O-])cc3)cc(O)cc2s1	Runt-CBFb FRET 56 | Runt-CBFb TRFRET inactive
O=C(c1ccc(Cl)c(Cl)c1)N1CCC(=O)N(C(COCc2cccc(Cl)c2)Cc2ccccc2)CC1 (stereo unspecified)	none
CCNC(=S)N(Cc1cc2c(C)ccc(C)c2[nH]c1=O)C1CCCC1	Runt-CBFb FRET 60 | Runt-CBFb TRFRET inactive
Cc1ccc(O)c(NC(=S)NC(=O)/C=C/c2ccccc2)c1	RanGTP-Impb inh inconclusive (no result: Runt-CBFb FRET, Runt-SMMHC FRET, Hck Nef HTS)
Cc1cc2c(c(=O)n1CCc1ccccc1)C(c1ccco1)C(C#N)=C(N)O2 (stereo unspecified)	Runt-CBFb FRET 62 (no result: Runt-SMMHC FRET) | Runt-CBFb TRFRET inactive
CC(=O)N1CCN(c2ccc(Oc3ccc([N+](=O)[O-])c(C(F)(F)F)c3)cc2)CC1	none (no result: Runt-CBFb FRET, Runt-SMMHC FRET, CaV13 FRET inh, Hck Nef HTS)
CCNC(=O)CCSc1nc(C)cc(C)n1	Runt-CBFb FRET 50 | Runt-CBFb TRFRET inactive
CC(=O)OCC1OC(c2ccccc2)C(OC(C)=O)C(OC(C)=O)C1OC(C)=O (stereo unspecified)	RanGTP-Impb inh inconclusive
COc1ccc2cc(C(=O)NCc3ccccc3)c(=Nc3ccc(C(=O)O)cc3)oc2c1	none
Cc1ccc(CNC(=O)Cn2cccc2)cc1	none (no result: Runt-CBFb FRET, Runt-SMMHC FRET, Hck Nef HTS)
O=C(NNC1=C(C(=O)C(F)(F)F)CCC1)c1ccc(Cl)cc1	Runt-CBFb FRET 77 | Runt-CBFb TRFRET inactive
COC(=O)c1cc(-c2ccc(OC)c(OC)c2)n[nH]1	none
Cc1cc2c(c(=O)n1Cc1cccnc1)C(Cc1ccccc1)C(C#N)=C(N)O2 (stereo unspecified)	Runt-CBFb FRET 58, RanGTP-Impb inh 36, Runt-SMMHC FRET 86 (no result: CaV13 FRET inh) | Runt-CBFb TRFRET inactive
CC1(C)CC(=O)c2c(oc3cc(O)c(O)cc23)C1	Runt-CBFb FRET 52 | Runt-CBFb TRFRET inactive
Cn1c(SCc2nc(-c3ccc(Cl)cc3)no2)nnc1-c1ccccc1	none
CC(C)OC(=O)C(C#N)c1nc2ccccc2nc1N1CCCC1 (stereo unspecified)	none (no result: CaV13 FRET inh)
O=C(Cn1nc(-c2ccc(Cl)cc2)c2ccccc2c1=O)Nc1cccnc1	none
